High-throughput results deposited in PubChem by The Scripps Research Institute Molecular Screening Center.
This is a sample that favours compounds with a hit; in the whole collection about 4.6% have one here.
TAAR1 ag: human TAAR1 agonism; Q96RJ0; AID 624467; 360,000 tested, 0.99% active; activation, % at 3 µM; CHO RD-HGA16 TAAR1, Fluo-8 calcium fluorescence; vehicle wells 0%, saturating PEA agonist 100%;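 active = activation above the mean activation of all test compounds in the run plus 3 SD, cut at about 38% in these data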
Target sequence (Q96RJ0 whole entry, looked up): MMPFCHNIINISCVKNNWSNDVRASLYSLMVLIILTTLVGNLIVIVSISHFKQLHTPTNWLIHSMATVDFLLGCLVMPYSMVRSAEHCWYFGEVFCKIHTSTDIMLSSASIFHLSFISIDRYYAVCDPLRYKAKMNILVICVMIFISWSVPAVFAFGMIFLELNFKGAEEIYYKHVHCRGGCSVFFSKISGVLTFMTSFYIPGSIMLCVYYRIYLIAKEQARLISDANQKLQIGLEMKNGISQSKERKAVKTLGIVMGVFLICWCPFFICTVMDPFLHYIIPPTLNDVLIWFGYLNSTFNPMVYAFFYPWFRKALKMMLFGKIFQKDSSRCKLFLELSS
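System: CHO-derived RD-HGA16 cells with stable Gα16 and human TAAR1 / Times: 17-24 h plating, Fluo-8 75 min 37 °C, 30 min RT / Technique: calcium-sensitive Fluo-8 signal, excitation 470-495, emission 515-575 nm / Measure: % activation relative to PEA EC100 response / Benchmarks: DMSO and PEA EC100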
OX1R antag-1: blocks the human orexin 1 receptor. 330,000 tested, 0.43% active. CHO/OX1R cells, Fluo-8 calcium fluorescence, orexin A. inhibition, % at 5 µM. AID 434989;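 active = inhibition above its plate's threshold, mean inhibition of all tested compounds on the plate plus 3 SD, cut at about 37% in these data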;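 note: 0% = orexin A challenge wells and 100% = SB-334867-A antagonist wells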
OX1R antag-2: blocks the human orexin 1 receptor; OX1R-expressing cells, FRET antagonist read-out; 330,000 tested, 1.8% active; AID 485270; inhibition, % at 6.6 µM; in the data active = inhibition mostly above about 38%, no sharp cut-off; inactive = mostly below about 40%;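 note: 0% = agonist challenge alone and 100% = reference antagonist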
TAAR1 antag: antagonists of human TAAR1; Q96RJ0; inhibition, % at 3 µM; CHO RD-HGA16 TAAR1, Fluo-8 calcium fluorescence, antagonist; 360,000 tested, 1.5% active;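 active = inhibition above a per-plate cutoff, the mean inhibition of test compounds on that plate plus 3 SD, cut at about 49% in these data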;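 note: 0% = DMSO plus EC80 beta-PEA response and 100% = DMSO alone without agonist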
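Material: RD-HGA16 CHO cells with stable hTAAR1 and Gα16; Dosing: single nominal final test compound concentration of 3 µM; Schedule: seeding 17-24 h prior, 75-min 37 °C, 30-min RT dye loading; Detection: kinetic Fluo-8 calcium fluorescence measurement; Measure: % inhibition from peak post-agonist over basal fluorescence ratio; Benchmarks: vehicle and agonist controls.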
GPR7 antag: blocks human GPR7 receptor signaling; P48145; GPR7-expressing cells, fluorescence antagonist assay; inhibition, % at 4.4 µM; 290,000 tested, 1.1% active; in the data active = inhibition above about 16%, passing the limit was not always enough;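 note: cells stimulated with the agonist NPW; 0% = agonist with vehicle and 100% = vehicle without agonist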
CHO parental Ca: signal in parental CHO cells, OX1R antagonist counter-screen | parental CHO-K1, ATP-induced calcium, Fluo-8 fluorescence | inhibition, % at 5.6 µM | 330,000 tested, 0.63% active | AID 463079;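 active = inhibition above that plate's mean sample inhibition plus 3 SD, cut at about 26% in these data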;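 note: 0% = ATP-challenged DMSO wells and 100% = DMSO wells without ATP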
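Assay system: untransfected parental CHO cell line. Also added: ATP agonist challenge. Dosing: one dose, 5.6 µM nominal. Measured by: Fluo-8 fluorescence. Read-out: % inhibition. Benchmarks: ATP wells versus no-ATP DMSO wells. Repeats: no replicates.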
* = called active by the depositor.

Cc1ccc(/C=C/c2nnc(-c3cccs3)o2)cc1 was read as TAAR1 ag -4, OX1R antag-1 -10, OX1R antag-2 42*, TAAR1 antag -31, GPR7 antag 2 and CHO parental Ca -28.
For CSCC[C@H](NC(=O)C1CCN(C(=O)[C@H](Cc2ccccc2)NS(=O)(=O)c2ccc(C)cc2)CC1)C(=O)O the results were TAAR1 ag -1, OX1R antag-1 -15, OX1R antag-2 -2, TAAR1 antag -2, GPR7 antag -4 and CHO parental Ca -5.
CC(=O)Nc1cccc(C(=O)OCC(=O)NNC(=O)c2ccc([N+](=O)[O-])cc2)c1 was read as TAAR1 ag 4, OX1R antag-1 -6, OX1R antag-2 52*, TAAR1 antag -34 and CHO parental Ca 2.
Screening CCOC(=O)Cc1csc(SCC(=O)Nc2cccc(Cl)c2)n1 returned TAAR1 ag 9, OX1R antag-1 5, OX1R antag-2 34, TAAR1 antag 25, GPR7 antag -2 and CHO parental Ca 10.
For O=C(CN1CCOCC1)N/N=C/c1ccc(C(=O)O)cc1 the results were TAAR1 ag 2, OX1R antag-1 2, OX1R antag-2 8, TAAR1 antag -10, GPR7 antag -3 and CHO parental Ca 1.
For CC(C)(C)C1CCC2(CC1)C(C#N)=C(SCC(=O)NC1CCCCC1)NC(=O)C2C#N (stereo unspecified) the results were TAAR1 ag 14, OX1R antag-1 -6, OX1R antag-2 18, TAAR1 antag 30, GPR7 antag 7 and CHO parental Ca -16.
For Brc1ccc2[nH]c3c(N4CCc5ccccc5C4)ncnc3c2c1 the results were OX1R antag-1 44*, OX1R antag-2 13, GPR7 antag 3 and CHO parental Ca 47*.
`CCOC(=O)CSc1nc(-c2ccccc2)nc2ccccc12` gave TAAR1 ag 13, OX1R antag-1 -15, OX1R antag-2 38*, TAAR1 antag 4, GPR7 antag 3 and CHO parental Ca -18.
For COc1cc(SC#N)ccc1N=Cc1c(C)[nH]n(-c2ccc(C)c(C)c2)c1=O the results were TAAR1 ag -1, OX1R antag-1 96*, OX1R antag-2 -3, TAAR1 antag 87*, GPR7 antag 0 and CHO parental Ca 96*.
C/C(Sc1nnc(Cc2ccccc2)o1)=C(\O)c1ccccc1 was read as TAAR1 ag 3 and TAAR1 antag 17.
`O=C(Nc1ccccc1)c1ccc[n+](Cc2ccc([N+](=O)[O-])cc2)c1` gave TAAR1 ag 3, OX1R antag-1 -11, OX1R antag-2 63*, TAAR1 antag -5, GPR7 antag 0 and CHO parental Ca -8.
For COc1cc(OC)cc(C(=O)NCC(=O)Nc2ccc(C)c(Cl)c2)c1 the results were TAAR1 ag 3, OX1R antag-1 -9, OX1R antag-2 -2, TAAR1 antag -9, GPR7 antag -7 and CHO parental Ca -16.
Screening C[C@H](CO)N1C[C@H](C)[C@H](CN(C)S(=O)(=O)c2ccc(Oc3ccccc3)nc2)OCc2cnnn2CCCC1=O returned TAAR1 ag 0 and TAAR1 antag -1.
COc1ccccc1C(=O)Nc1nc(-c2ccc3c(c2)OCCO3)cs1 was read as TAAR1 ag 7, OX1R antag-1 -43, OX1R antag-2 47*, TAAR1 antag 11, GPR7 antag -13 and CHO parental Ca -11.
Screening CCn1c(CCNC(=O)c2ccc(Cl)c(Cl)c2)nnc1SCCOc1ccc(OC)cc1 returned TAAR1 ag 3, OX1R antag-1 -7, OX1R antag-2 41*, TAAR1 antag -7, GPR7 antag -2 and CHO parental Ca -26.
CCn1c(SCC(=O)NC2CC2)nnc1-c1ccccc1 was read as TAAR1 ag 3 and TAAR1 antag -12.
`Cc1ccc(Cn2nnc3c(=O)n(CC(=O)NCC4CCCO4)cnc32)cc1` (stereo unspecified) gave TAAR1 ag 3, OX1R antag-1 3, OX1R antag-2 4, TAAR1 antag -28, GPR7 antag -22 and CHO parental Ca -11.
O=C(NCCN1CCc2ccccc2C1)C1CCN(S(=O)(=O)N2CCCCC2)CC1 was read as TAAR1 ag 6, OX1R antag-1 -18, OX1R antag-2 10, TAAR1 antag 6, GPR7 antag 20* and CHO parental Ca -10.
`Cc1cc(C)n2nc(/C(C#N)=C/c3ccccn3)c(C#N)c2n1` gave TAAR1 ag 2, OX1R antag-1 -9, OX1R antag-2 28, TAAR1 antag 4, GPR7 antag -6 and CHO parental Ca 43*.
Screening CCN(c1ccccc1)C1(O)C(=O)c2ccccc2C1=O returned TAAR1 ag 3, OX1R antag-1 -14, OX1R antag-2 12, TAAR1 antag 13, GPR7 antag 20* and CHO parental Ca -2.
`CCC(C)Sc1ccc(-c2nc3ccccn3c2NCc2ccccc2)cc1OC` (stereo unspecified) gave OX1R antag-1 5, OX1R antag-2 16 and CHO parental Ca -9.
CCS(=O)(=O)C1C(=O)N(C)C(S(=O)(=O)CC)C(=O)N1C (stereo unspecified) was read as TAAR1 ag 3 and TAAR1 antag -12.
For COc1ccc(N2CCN(C(=O)c3cccc(NS(=O)(=O)c4cccc(F)c4)c3)CC2)cc1 the results were TAAR1 ag 1, TAAR1 antag -29 and GPR7 antag -3.
`CC(NC(=O)Cn1cnc2c1c(=O)n(C)c(=O)n2C)c1ccccc1` (stereo unspecified) gave TAAR1 ag 8, OX1R antag-1 -12, OX1R antag-2 16, TAAR1 antag -3, GPR7 antag -10 and CHO parental Ca -7.
For CCN(CC)S(=O)(=O)c1cc(NC(=O)C2CCN(c3ncnc4sc(C)c(C)c34)CC2)ccc1Cl the results were TAAR1 ag 5, OX1R antag-1 14, OX1R antag-2 23, TAAR1 antag 65* and CHO parental Ca 7.
`CCOc1ccc(OCC(=O)OCC(=O)NNC(=O)c2ccc([N+](=O)[O-])cc2)cc1` gave TAAR1 ag 1, OX1R antag-1 3, OX1R antag-2 57*, TAAR1 antag 2 and CHO parental Ca 7.
For CCSc1ncc(Cl)c(C(=O)Nc2ccc(S(=O)(=O)Nc3onc(C)c3C)cc2)n1 the results were TAAR1 ag 4, OX1R antag-1 -12, OX1R antag-2 22, TAAR1 antag -18, GPR7 antag -2 and CHO parental Ca -13.
